Assay results as given in ChEMBL document CHEMBL1124005, “Inhibitors of cyclic AMP phosphodiesterase. 4. Synthesis and evaluation of potential prodrugs of lixazinone (N-cyclohexyl-N-methyl-4-[(1,2,3,5-tetrahydro-2- oxoimidazo[2,1-b]quinazolin-7-yl)-oxy]butyramide, RS-82856)” (J Med Chem, 1988).
Active and inactive are the calls of the source. The rule behind the calls is not given here.

Assays:
Homo sapiens = organism: Homo sapiens; test: Inhibition of platelet aggregation; type: functional
Canis familiaris [1] = test: In vivo inotropic activity in canine model by intraduodenal administration (Inactive); type: functional, organism-based; details: Canis lupus familiaris
[2] = In vitro inhibitory activity against platelet phosphodiesterase (PDE)
How it was run: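 Human platelet cAMP PDE in 10 mM Tris-HCl pH 7.7, 10 mM MgSO4, 1 µM […]. Compounds dissolved in DMSO, held 10 min in medium before enzyme addition, then 10 min at 30 °C. Five inhibitor concentrations run in triplicate; IC50 read graphically from mean curves.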

Canis familiaris [3] = test: In vivo inotropic activity in canine model by intravenous administration (Inactive); type: functional, organism-based; details: Canis lupus familiaris
Canis familiaris [4] = test: In vivo inotropic activity in canine model by intravenous administration of 0.316 mg/kg efficacious dose; type: functional, Canis lupus familiaris
Canis familiaris [5] = test: In vivo inotropic activity in canine model by intraduodenal administration of 3.16 mg/kg efficacious dose; type: functional, Canis lupus familiaris
Canis familiaris [6] = test: In vivo inotropic activity in canine model by intravenous administration of 0.10 mg/kg efficacious dose; type: functional, Canis lupus familiaris; details: dose 0.1 mg/kg
Canis familiaris [7] = test: In vivo inotropic activity in canine model by intraduodenal administration of 0.316 mg/kg efficacious dose; type: functional, Canis lupus familiaris
Canis familiaris [8] = test: In vivo inotropic activity in canine model by intraduodenal administration of 1.0 mg/kg efficacious dose; type: functional, Canis lupus familiaris
Canis familiaris [9] = test: Pharmacokinetic parameter AUC was determined in dog after oral administration of 2b; type: ADME, organism-based, Canis lupus familiaris; details: in vivo
How it was run: (§1)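 Six fasted conscious female dogs (9.4–10.5 kg) were each given one oral hard-gelatin capsule, dose equivalent to 15 mg parent drug, with 1 week between doses. Jugular blood was sampled at 0–24 h. Plasma parent drug was measured by HPLC after SCX/C-18 extraction (C-8, 280 nm, limit 5 ng/mL). AUC0–24 h was calculated by trapezoidal rule; values are mean ± SD.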

Canis familiaris [10] = test: Pharmacokinetic parameter AUC was determined in dog after oral administration of 17b; type: ADME, organism-based, Canis lupus familiaris; details: in vivo; how it was run: as §1
Canis familiaris [11] = test: In vivo inotropic activity in canine model by intravenous administration 1.0 mg/kg efficacious dose; type: functional, Canis lupus familiaris

In the case of `Br.CN(C(=O)CCCOc1ccc2c(c1)CN(CC(=O)OC(C)(C)C)C(N)=N2)C1CCCCC1`, the IC50 (Homo sapiens) is reported as 4300 nM, the “Max CF response” value (Canis familiaris [1]) is reported as “inactive” and the IC50 [2] is reported as 430 nM. The “Max CF response” value (Canis familiaris [3]) was “inactive”.

With `Br.CC(OC(=O)CN1Cc2cc(OCCCC(=O)N(C)C3CCCCC3)ccc2N=C1N)c1ccccc1` (stereo not given) the “Max CF response” value (Canis familiaris [4]) was 61%, the IC50 (Homo sapiens) was 150 nM and the “Max CF response” value (Canis familiaris [5]) was 64%. It also gave an IC50 [2] of 8 nM.

For `Br.CC(C)OC(=O)CN1Cc2cc(OCCCC(=O)N(C)C3CCCCC3)ccc2N=C1N`, the “Max CF response” value (Canis familiaris [4]) was 40%, the IC50 (Homo sapiens) was 3400 nM and the “Max CF response” value (Canis familiaris [5]) was 31%. For the same compound, the IC50 [2] was 63 nM.

For `Br.CN(C(=O)CCCOc1ccc2c(c1)CN(CC(=O)OC1CCCCC1)C(N)=N2)C1CCCCC1`, the IC50 (Homo sapiens) was 1200 nM, the “Max CF response” value (Canis familiaris [5]) was 45% and the IC50 [2] was 52 nM.

With `Br.CCOC(=O)CN1Cc2cc(OCCCC(=O)N(C)C3CCCCC3)ccc2N=C1N` the “Max CF response” value (Canis familiaris [4]) was 75%, the “Max CF response” value (Canis familiaris [5]) was 62% and the IC50 [2] was 9.3 nM.

In the case of `CN(C(=O)CCCOc1ccc2c(c1)CN1CC(=O)N(CN3CCOCC3)C1=N2)C1CCCCC1`, the “Max CF response” value (Canis familiaris [6]) is reported as 65%, the Max CF response (Canis familiaris [7]) is reported as 25% and the IC50 [2] is reported as 16 nM.

For `Br.CN(C(=O)CCCOc1ccc2c(c1)CN(CC(=O)N1CCOCC1)C(N)=N2)C1CCCCC1`, the “Max CF response” value (Canis familiaris [4]) was 71%, the IC50 (Homo sapiens) was 700 nM and the “Max CF response” value (Canis familiaris [5]) was 70%. For the same compound, the IC50 [2] was 52 nM.

For `CN(C(=O)CCCOc1ccc2c(c1)CN1CC(=O)N(COC(=O)C(C)(C)C)C1=N2)C1CCCCC1`, the IC50 [2] was 150 nM.

In the case of `CCOC(=O)C(CCOc1ccc2c(c1)CN1CC(=O)NC1=N2)C(=O)N(C)C1CCCCC1` (stereo not given), the “Max CF response” value (Canis familiaris [4]) is reported as 50%, the “Max CF response” value (Canis familiaris [8]) is reported as 50% and the IC50 [2] is reported as 6.1 nM.

In the case of `Br.CN(C(=O)CCCOc1ccc2c(c1)CN(CC(=O)Nc1ccccc1)C(N)=N2)C1CCCCC1`, the “Max CF response” value (Canis familiaris [4]) is reported as 64%, the IC50 (Homo sapiens) is reported as 5400 nM and the “Max CF response” value (Canis familiaris [5]) is reported as 37%. For the same compound, the IC50 [2] was 100 nM.

With `Br.CN(C(=O)CCCOc1ccc2c(c1)CN(CC(=O)OCC(C)(C)C)C(N)=N2)C1CCCCC1` the IC50 [2] was 35 nM.

In the case of `Br.CN(C(=O)CCCOc1ccc2c(c1)CN(CC(N)=O)C(N)=N2)C1CCCCC1`, the “Max CF response” value (Canis familiaris [4]) is reported as 37%, the IC50 (Homo sapiens) is reported as 4200 nM and the “Max CF response” value (Canis familiaris [5]) is reported as 37%. The IC50 [2] was 120 nM.

`CN(C(=O)CCCOc1ccc2c(c1)CN(CC(N)=O)C(=O)N2)C1CCCCC1` showed an IC50 [2] of 18500 nM.

With `CN(C(=O)CCCOc1ccc2c(c1)CN1CC(=O)NC1=N2)C1CCCCC1` [LIXAZINONE] the IC50 (Homo sapiens) was 50 nM, the “Max CF response” value (Canis familiaris [6]) was 71% and the “Max CF response” value (Canis familiaris [7]) was 42%. For the same compound, the AUC (Canis familiaris [9]) was 257 ng·h/mL, the AUC (Canis familiaris [10]) was 268 ng·h/mL and the IC50 [2] was 6 nM.

With `Br.CN(C(=O)CCCOc1ccc2c(c1)CN(CC(=O)N1CCCCC1)C(N)=N2)C1CCCCC1` the IC50 [2] was 10 nM.

For `Br.CN(C(=O)CCCOc1ccc2c(c1)CN(CC(=O)O)C(N)=N2)C1CCCCC1`, the “Max CF response” value (Canis familiaris [1]) was “inactive”, the IC50 [2] was 60 nM and the “Max CF response” value (Canis familiaris [3]) was “inactive”.

In the case of `Br.CC(OC(=O)CN1Cc2cc(OCCCC(=O)N(C)C3CCCCC3)ccc2N=C1N)C(C)(C)C` (stereo not given), the IC50 (Homo sapiens) is reported as 17000 nM, the “Max CF response” value (Canis familiaris [5]) is reported as 62% and the IC50 [2] is reported as 470 nM.

For `CCOC(=O)CN1Cc2cc(OCCCC(=O)N(C)C3CCCCC3)ccc2N=C1NC(C)=O`, the IC50 (Homo sapiens) was 100000 nM, the “Max CF response” value (Canis familiaris [5]) was 58% and the “Max CF response” value (Canis familiaris [11]) was 58%. For the same compound, the IC50 [2] was 3100 nM.

With `CN(C(=O)CCCOc1ccc(N)c(CN2CC(=O)NC2=O)c1)C1CCCCC1` the IC50 [2] was 3400 nM.

For `CN(C(=O)C(CCOc1ccc2c(c1)CN1CC(=O)NC1=N2)C(=O)O)C1CCCCC1` (stereo not given), the “Max CF response” value (Canis familiaris [4]) was 58%, the “Max CF response” value (Canis familiaris [8]) was 20% and the IC50 [2] was 5 nM.
